# Reference: ChEMBL document CHEMBL1156597, “Structure-activity relationship of kahalalide F synthetic analogues” (J Med Chem, 2008)
# What was measured:
# HeLa = test: Cytotoxicity against human HeLa cells after 48 hrs by SRB assay; type: functional; settings: read-out: LC50 (the source's name)
# In short: (§1)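 Cells grown in RPMI 1640 with 10% FBS and penicillin/streptomycin at 37 °C and 5% CO₂, trypsinized, then seeded at 5 × 10³/well. After 18 h drug-free attachment, samples in DMSO/EtOH/PBS (0.5:0.5:99) were added for 48 h continuous exposure. Cells were fixed with cold TCA (1 h, 4 °C) and stained with SRB (10 min). Tris-solubilized stain read at 490 nm. Triplicate wells, mean ± SD; GI₅₀ derived.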
# LNCaP = test: Cytotoxicity against human LNcaP cells after 48 hrs by SRB assay; type: functional; settings: for CC50: read-out: LC50 (the source's name); in short: as §1
# [1] = Cytotoxicity against human IGROV-ET cells after 48 hrs by SRB assay; type: functional; settings: for CC50: read-out: LC50 (the source's name); in short: as §1
# LoVo [2] = test: Cytotoxicity against human LoVo cells after 48 hrs by SRB assay; type: functional; settings: for CC50: read-out: LC50 (the source's name)
# SK-MEL-28 = test: Cytotoxicity against human SK-MEL-28 cells after 48 hrs by SRB assay; type: functional, cell-based; settings: Homo sapiens, SK-MEL-28, 48 h; for CC50: read-out: LC50 (the source's name); in short: as §1
# A549 = test: Cytotoxicity against human A549 cells after 48 hrs by SRB assay; type: functional, cell-based; settings: Homo sapiens, A549, 48 h; in short: as §1
# DU-145 = test: Cytotoxicity against human DU145 cells after 48 hrs by SRB assay; type: functional, cell-based; settings: Homo sapiens, DU-145, 48 h; for CC50: read-out: LC50 (the source's name); in short: as §1
# [3] = Cytotoxicity against human IGROV cells after 48 hrs by SRB assay; type: functional; settings: for CC50: read-out: LC50 (the source's name); in short: as §1
# [4] = Cytotoxicity against human HeLa-APL cells after 48 hrs by SRB assay; type: functional; in short: as §1
# HT-29 = test: Cytotoxicity against human HT29 cells after 48 hrs by SRB assay; type: functional, cell-based; settings: Homo sapiens, HT-29, 48 h; for CC50: read-out: LC50 (the source's name); in short: as §1
# PANC-1 = test: Cytotoxicity against human PANC1 cells after 48 hrs by SRB assay; type: functional; settings: PANC-1, 48 h; for CC50: read-out: LC50 (the source's name); in short: as §1
# LoVo [5] = test: Cytotoxicity against human doxorubicin resistant LoVo cells after 48 hrs by SRB assay; type: functional; settings: for CC50: read-out: LC50 (the source's name); in short: as §1
# SK-BR-3 = test: Cytotoxicity against human SKBR3 cells after 48 hrs by SRB assay; type: functional; settings: SK-BR-3, 48 h; for GI50: read-out: GI50; for CC50: read-out: LC50 (the source's name); in short: as §1
compound,measurement,setting,value
C/C=C1\NC(=O)[C@H](Cc2c(F)c(F)c(F)c(F)c2F)NC(=O)[C@@H](C(C)C)NC(=O)[C@@H]([C@H](C)CC)NC(=O)[C@H](NC(=O)[C@H](NC(=O)[C@H](CCCN)NC(=O)[C@H]2CCCN2C(=O)[C@H](NC(=O)[C@@H](NC(=O)[C@@H](NC(=O)[C@H](NC(=O)CC[C@@H](C)CC)C(C)C)[C@@H](C)O)C(C)C)C(C)C)[C@H](C)CC)[C@H](C)OC(=O)[C@H](C(C)C)NC1=O,CC50,HeLa,1300 nM
same,GI50,LNCaP,504 nM
same,TGI,LNCaP,681 nM
same,CC50,LNCaP,778 nM
same,CC50,[1],1150 nM
same,GI50,LoVo [2],469 nM
same,TGI,LoVo [2],426 nM
same,CC50,LoVo [2],386 nM
same,TGI,SK-MEL-28,1200 nM
same,GI50,SK-MEL-28; read-out: GI50,1280 nM
same,CC50,SK-MEL-28,1120 nM
same,LC50,A549,1270 nM
same,TGI,A549,1530 nM
same,GI50,A549; read-out: GI50,1850 nM
same,TGI,DU-145,1170 nM
same,GI50,DU-145; read-out: GI50,1370 nM
same,CC50,DU-145,1000 nM
same,TGI,[3],1740 nM
same,GI50,[3]; read-out: GI50,2070 nM
same,CC50,[3],1100 nM
same,GI50,[4],1450 nM
same,LC50 (concentration giving 50% net cell kill),[4],983 nM
same,TGI,[4],1200 nM
same,GI50,HT-29,1090 nM
same,TGI,HT-29,1740 nM
same,CC50,HT-29,256 nM
same,GI50,PANC-1,2110 nM
same,TGI,PANC-1,3420 nM
same,CC50,PANC-1,2810 nM
same,GI50,LoVo [5],496 nM
same,TGI,LoVo [5],432 nM
same,CC50,LoVo [5],374 nM
same,TGI,SK-BR-3,492 nM
same,GI50,SK-BR-3,556 nM
same,CC50,SK-BR-3,435 nM
C/C=C1\NC(=O)[C@H](Cc2ccc(I)cc2)NC(=O)[C@@H](C(C)C)NC(=O)[C@@H]([C@H](C)CC)NC(=O)[C@H](NC(=O)[C@H](NC(=O)[C@H](CCCN)NC(=O)[C@H]2CCCN2C(=O)[C@H](NC(=O)[C@@H](NC(=O)[C@@H](NC(=O)[C@H](NC(=O)CC[C@@H](C)CC)C(C)C)[C@@H](C)O)C(C)C)C(C)C)[C@H](C)CC)[C@H](C)OC(=O)[C@H](C(C)C)NC1=O,CC50,HeLa,156 nM
same,GI50,LNCaP,345 nM
same,TGI,LNCaP,512 nM
same,CC50,LNCaP,686 nM
same,GI50,[1],955 nM
same,GI50,[1]; read-out: GI50,1190 nM
same,CC50,[1],776 nM
same,GI50,LoVo [2],365 nM
same,TGI,LoVo [2],361 nM
same,CC50,LoVo [2],358 nM
same,GI50,SK-MEL-28,202 nM
same,GI50,SK-MEL-28; read-out: GI50,160 nM
same,CC50,SK-MEL-28,354 nM
same,GI50,A549,203 nM
same,LC50,A549,181 nM
same,GI50,A549; read-out: GI50,226 nM
same,GI50,DU-145,131 nM
same,GI50,DU-145; read-out: GI50,148 nM
same,CC50,DU-145,117 nM
same,GI50,[3],394 nM
same,GI50,[3]; read-out: GI50,670 nM
same,CC50,[3],179 nM
same,GI50,[4],313 nM
same,LC50 (concentration giving 50% net cell kill),[4],605 nM
same,TGI,[4],416 nM
same,GI50,HT-29,396 nM
same,TGI,HT-29,407 nM
same,CC50,HT-29,423 nM
same,GI50,PANC-1,1200 nM
same,TGI,PANC-1,1300 nM
same,CC50,PANC-1,1410 nM
same,GI50,LoVo [5],134 nM
same,TGI,LoVo [5],183 nM
same,CC50,LoVo [5],225 nM
same,TGI,SK-BR-3,315 nM
same,GI50,SK-BR-3,305 nM
same,CC50,SK-BR-3,327 nM
C/C=C1\NC(=O)[C@H](Cc2ccc([N+](=O)[O-])cc2)NC(=O)[C@@H](C(C)C)NC(=O)[C@@H]([C@H](C)CC)NC(=O)[C@H](NC(=O)[C@H](NC(=O)[C@H](CCCN)NC(=O)[C@H]2CCCN2C(=O)[C@H](NC(=O)[C@@H](NC(=O)[C@@H](NC(=O)[C@H](NC(=O)CC[C@@H](C)CC)C(C)C)[C@@H](C)O)C(C)C)C(C)C)[C@H](C)CC)[C@H](C)OC(=O)[C@H](C(C)C)NC1=O,CC50,HeLa,185 nM
same,GI50,LNCaP,482 nM
same,TGI,LNCaP,511 nM
same,CC50,LNCaP,669 nM
same,GI50,[1],811 nM
same,GI50,[1]; read-out: GI50,1050 nM
same,CC50,[1],636 nM
same,GI50,LoVo [2],317 nM
same,TGI,LoVo [2],314 nM
same,CC50,LoVo [2],311 nM
same,GI50,SK-MEL-28,235 nM
same,GI50,SK-MEL-28; read-out: GI50,188 nM
same,CC50,SK-MEL-28,436 nM
same,GI50,A549,724 nM
same,LC50,A549,891 nM
same,GI50,A549; read-out: GI50,562 nM
same,TGI,DU-145,3640 nM
same,GI50,DU-145; read-out: GI50,261 nM
same,CC50,DU-145,561 nM
same,GI50,[3],417 nM
same,GI50,[3]; read-out: GI50,682 nM
same,CC50,[3],197 nM
same,GI50,[4],569 nM
same,LC50 (concentration giving 50% net cell kill),[4],783 nM
same,TGI,[4],700 nM
same,GI50,HT-29,419 nM
same,TGI,HT-29,411 nM
same,CC50,HT-29,409 nM
same,GI50,PANC-1,1290 nM
same,TGI,PANC-1,1430 nM
same,CC50,PANC-1,1580 nM
same,GI50,LoVo [5],90.4 nM
same,TGI,LoVo [5],141 nM
same,CC50,LoVo [5],209 nM
same,TGI,SK-BR-3,406 nM
same,GI50,SK-BR-3,366 nM
same,CC50,SK-BR-3,451 nM
C/C=C1\NC(=O)[C@H](Cc2ccc(F)cc2)NC(=O)[C@@H](C(C)C)NC(=O)[C@@H]([C@H](C)CC)NC(=O)[C@H](NC(=O)[C@H](NC(=O)[C@H](CCCN)NC(=O)[C@H]2CCCN2C(=O)[C@H](NC(=O)[C@@H](NC(=O)[C@@H](NC(=O)[C@H](NC(=O)CC[C@@H](C)CC)C(C)C)[C@@H](C)O)C(C)C)C(C)C)[C@H](C)CC)[C@H](C)OC(=O)[C@H](C(C)C)NC1=O,CC50,HeLa,2820 nM
same,GI50,LNCaP,514 nM
same,TGI,LNCaP,620 nM
same,CC50,LNCaP,747 nM
same,GI50,[1],791 nM
same,GI50,[1]; read-out: GI50,971 nM
same,CC50,[1],649 nM
same,GI50,LoVo [2],393 nM
same,TGI,LoVo [2],361 nM
same,CC50,LoVo [2],330 nM
same,GI50,SK-MEL-28,819 nM
same,GI50,SK-MEL-28; read-out: GI50,699 nM
same,CC50,SK-MEL-28,953 nM
same,LC50,A549,1040 nM
same,TGI,A549,1030 nM
same,GI50,A549; read-out: GI50,1010 nM
same,GI50,DU-145,893 nM
same,GI50,DU-145; read-out: GI50,891 nM
same,CC50,DU-145,893 nM
same,GI50,[3],558 nM
same,GI50,[3]; read-out: GI50,812 nM
same,CC50,[3],381 nM
same,GI50,[4],737 nM
same,LC50 (concentration giving 50% net cell kill),[4],837 nM
same,TGI,[4],786 nM
same,GI50,HT-29,452 nM
same,TGI,HT-29,462 nM
same,CC50,HT-29,479 nM
same,GI50,PANC-1,1460 nM
same,TGI,PANC-1,1530 nM
same,CC50,PANC-1,1580 nM
same,GI50,LoVo [5],413 nM
same,TGI,LoVo [5],460 nM
same,CC50,LoVo [5],512 nM
same,TGI,SK-BR-3,448 nM
same,GI50,SK-BR-3,519 nM
same,CC50,SK-BR-3,389 nM
